Reference: ChEMBL document CHEMBL2169740 (J Med Chem, 2012)

How the values were obtained:
[1] = Permeability of the compound at pH 7.4 by PAMPA; format: ADME
[2] = test system: Liver microsomes; assay: Intrinsic clearance in human liver microsomes after 0.5 to 4 hrs by UPLC-MS analysis; format: ADME, Microsome
Procedure, shortened: (§1)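 Pooled liver microsomes (female CD-1 mouse or mixed-gender human) at 0.5 mg/mL in 0.1 M potassium phosphate pH 7.4 with EDTA, with NADPH-regenerating solutions A+B; 37 °C with shaking; quenched at 0, 0.5, 1, 2, 4 h with cold methanol containing 10 μM warfarin internal standard. UPLC-MS (SIR); k from log peak-area-ratio slope, t1/2 = 0.693/k, CLint normalised to microsomal protein; triplicate.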

[3] = test system: Liver; assay: Intrinsic clearance in CD1 mouse liver microsomes after 0.5 to 4 hrs by UPLC-MS analysis; format: ADME, Microsome; procedure, shortened: as §1
[4] = Permeability of the compound at pH 4.0 by PAMPA; format: ADME
Procedure, shortened: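 PAMPA: compound diluted in system buffer at pH 7.4 or 4 as donor; membrane coated with GIT lipid; acceptor buffer; stirred 30 min with 40 μm aqueous boundary layer. UV spectra (250–500 nm) of reference, donor and acceptor; permeability coefficient from spectral AUCs; triplicate.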

[5] = AUC in CD1 mouse at 200 mg/kg, po administered as single dose; format: ADME, organism-based; set-up: dose 200 mg/kg, route oral; conditions: plasma
Procedure, shortened: (§2)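 Female CD1 mice given one oral gavage dose (30, 50 or 200 mg/kg), n=3 per test article. Blood drawn from three mice at 15, 30, 60 min and 2, 4, 6, 8, 10, 24 h after dosing. Plasma concentration measured by LCMS over 24 h.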

[6] = Cmax in CD1 mouse at 30 mg/kg, po administered as single dose; format: ADME, organism-based; set-up: dose 30 mg/kg, route oral; conditions: in vivo; procedure, shortened: as §2
[7] = AUC in CD1 mouse at 30 mg/kg, po administered as single dose; format: ADME, organism-based; set-up: dose 30 mg/kg, route oral; conditions: plasma; procedure, shortened: as §2
[8] = Cmax in CD1 mouse at 200 mg/kg, po administered as single dose; format: ADME, organism-based; set-up: dose 200 mg/kg, route oral; conditions: in vivo; procedure, shortened: as §2
[9] = AUC (infinity) in CD1 mouse at 50 mg/kg, po administered as single dose; format: ADME, organism-based; set-up: time infinity, dose 50 mg/kg, route oral; conditions: plasma; procedure, shortened: as §2
[10] = Cmax in CD1 mouse at 50 mg/kg, po administered as single dose; format: ADME, organism-based; set-up: dose 50 mg/kg, route oral; conditions: in vivo; procedure, shortened: as §2

Compound	permeability [1] [×10⁻⁶ cm/s]	Intrinsic clearance (CLint) [2] [µL/min/mg]	Intrinsic clearance (CLint) [3] [µL/min/mg]	permeability [4] [×10⁻⁶ cm/s]	AUC(0-inf) [5] [µM·h]	Cmax [6] [nM]	AUC(0-inf) [7] [µM·h]	Cmax [8] [nM]	AUC(0-inf) [9] [µM·h]	Cmax [10] [µM]
COc1cc2[nH]c(-c3cccc(Oc4ccccc4)c3)c(C(=O)OCCCN3CCOCC3)c(=O)c2cc1F	880	11	24	30	–	–	–	–	–	–
CCOC(=O)c1c(-c2cc(F)cc(OC)c2)[nH]c2cc(OC)c(F)cc2c1=O	230	56	6.7	–	19	–	–	1600	9.3	0.71
CCOC(=O)c1c(-c2cccc(Oc3ccccc3)c2)[nH]c2cc(OC)c(F)cc2c1=O	560	–	16	–	–	–	–	–	–	–
CCOC(=O)c1c(-c2cccc(Cl)c2)[nH]c2cc(OC)c(F)cc2c1=O	410	0.5	4	–	280	–	–	66000	130	38
CCOC(=O)c1c(-c2ccc3c(c2)OCO3)[nH]c2cc(OC)ccc2c1=O	–	12	12	–	65	1500	6.1	5000	–	–
COc1cc2[nH]c(-c3cccc(Oc4ccccc4)c3)c(C(=O)OCCO)c(=O)c2cc1F	620	4.8	11	–	–	–	–	–	–	–
CCOC(=O)c1c(-c2cccc(Br)c2)[nH]c2cc(OC)c(F)cc2c1=O	670	1.2	2.7	–	160	–	–	39000	71	31

Further lines, results first:

permeability [1] [×10⁻⁶ cm/s]	Intrinsic clearance (CLint) [2] [µL/min/mg]	Intrinsic clearance (CLint) [3] [µL/min/mg]	permeability [4] [×10⁻⁶ cm/s]	AUC(0-inf) [5] [µM·h]	Cmax [6] [nM]	AUC(0-inf) [7] [µM·h]	Cmax [8] [nM]	AUC(0-inf) [9] [µM·h]	Cmax [10] [µM]	Compound
–	5.7	7.9	–	7.8	8000	8	5800	–	–	CCOC(=O)c1c(-c2cccc(OC)c2)[nH]c2cc(OC)ccc2c1=O
–	3.4	16	–	–	–	–	–	–	–	CCOC(=O)c1c(-c2cccc(Cl)c2)[nH]c2cc(OC)ccc2c1=O
260	5.7	12	–	10	1900	5.1	2400	–	–	CCOC(=O)c1c(-c2cccc(OCC)c2)[nH]c2cc(OC)ccc2c1=O
2900	5	5.7	–	4.3	230	1.7	430	–	–	CCOC(=O)c1c(-c2cccc(-c3ccccc3)c2)[nH]c2cc(OC)ccc2c1=O
750	–	35	–	1	60	0.15	400	–	–	CCOC(=O)c1c(-c2cccc(Oc3ccccc3)c2)[nH]c2cc(OC)ccc2c1=O
340	12	39	–	7.7	300	1.6	1800	–	–	CCCOc1cccc(-c2[nH]c3cc(OC)ccc3c(=O)c2C(=O)OCC)c1
